Measured values pooled from the literature.
pEC50, pIC50: −log10 of the molar value.

Nc1cc(Cl)c(Cl)cc1N
pIC50 (ME-180; cell growth or viability; 72 h): 4.00

CC1CCN(CCCN2/C(=C/c3cc[n+](C)c4ccccc34)Sc3ccccc32)CC1.[I-]
MIC (Enterobacter cloacae; microbial growth, broth dilution; ATCCBAA1143): > 64 µg/mL

CN1C[C@H](C(=O)N[C@]2(C)O[C@@]3(O)[C@@H]4CCCN4C(=O)[C@H](Cc4ccccc4)N3C2=O)C=C2c3cccc4[nH]cc(c34)C[C@H]21
pEC50 (NCI-H1299; cell growth or viability, MTT; 72 h): ~4.60

CCCCCOc1ccc(-c2cc(-c3ccc(C(=O)N[C@H]4C[C@@H](O)[C@@H](O)NC(=O)[C@@H]5[C@@H](O)[C@@H](C)CN5C(=O)[C@H]([C@H](O)CC(N)=O)NC(=O)[C@H]([C@H](O)[C@@H](O)c5ccc(O)c(OS(=O)(=O)O)c5)NC(=O)[C@@H]5C[C@@H](O)CN5C(=O)[C@H]([C@@H](C)O)NC4=O)cc3)no2)cc1
inhibition (Candida dubliniensis; biofilm formation; 16 µg/mL): 42%

COc1cccc(Oc2ccccc2NC(=O)CNC(=O)c2cccc3ccccc23)c1
GI50 (HL-60; cell growth or viability; 48 h): 0.0813 µM

CO[C@H]1/C=C/O[C@@]2(C)Oc3c(C)c(O)c4c(O)c(c(/C=N/N5CCN(C)CC5)c(O)c4c3C2=O)NC(=O)/C(C)=C\C=C\[C@H](C)[C@H](O)[C@@H](C)[C@@H](O)[C@@H](C)[C@H](OC(C)=O)[C@@H]1C
IC50 (Vero; cell growth or viability; 18 h): 120 µg/mL

Nc1cc(Br)c(Br)cc1N
pIC50 (ME-180; cell growth or viability; 72 h): 4.12

CN[C@H](CC(C)C)C(=O)N[C@H]1C(=O)N[C@@H](CC(N)=O)C(=O)N[C@H]2C(=O)N[C@H]3C(=O)N[C@H](C(=O)N[C@H](C(=O)O)c4cc(O)cc(O)c4-c4cc3ccc4O)[C@H](O)c3ccc(c(Cl)c3)Oc3cc2cc(c3O[C@@H]2O[C@H](CO)[C@@H](O)[C@H](O)[C@H]2O[C@H]2C[C@](C)(N)[C@H](O)[C@H](C)O2)Oc2ccc(cc2Cl)[C@H]1O
MIC (Enterobacter cloacae; microbial growth, broth dilution; ATCCBAA1143): > 64 µg/mL
